Bioassay records (PubChem)
PLCg1 inh: blocks human PLC-gamma1 enzyme activity | inhibition, % at 12.2 µM | purified PLC-gamma1, fluorogenic substrate, fluorescence | AID 720700 | hit rate 0.84% among 370,000 | P19174; in the data active = inhibition above about 9.5%
FID counter: counter-screen for HCV NS3 helicase inhibitors: DNA intercalator displacement | DNA fluorescent intercalator displacement, fluorescence | inhibition, % at 7.9 µM | hit rate 0.17% among 290,000; in the data active = inhibition above about 37%;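 also: 0% = vehicle and 100% = reference compound; higher means more ethidium bromide displaced from hairpin DNA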
PLC-beta3 inh: blocks human PLC-beta3 enzyme activity. AID 720704. hit rate 0.18% among 370,000. inhibition, % at 12.2 µM. Purified PLC-beta3, fluorogenic substrate, fluorescence;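 also: 0% = median of compound wells on plate and 100% = full blocker control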
DDE Tn7 FP inh: disrupts Tn7 cyclic peptide binding to fibrin D-Dimer-E complex | FP displacement of FITC-Tn7 peptide from fibrin DD(E); 0% = median of compound wells per plate | inhibition, % at 8.3 µM | hit rate 0.13% among 370,000;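 active = inhibition above the mean of compounds falling within the control limits plus 3 SD of them, cut at about 14% in these data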;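 also: 0% = plate median of compound wells and 100% = 10 µM Aha-Tn7 peptide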
Target sequence (P02675 whole entry, looked up): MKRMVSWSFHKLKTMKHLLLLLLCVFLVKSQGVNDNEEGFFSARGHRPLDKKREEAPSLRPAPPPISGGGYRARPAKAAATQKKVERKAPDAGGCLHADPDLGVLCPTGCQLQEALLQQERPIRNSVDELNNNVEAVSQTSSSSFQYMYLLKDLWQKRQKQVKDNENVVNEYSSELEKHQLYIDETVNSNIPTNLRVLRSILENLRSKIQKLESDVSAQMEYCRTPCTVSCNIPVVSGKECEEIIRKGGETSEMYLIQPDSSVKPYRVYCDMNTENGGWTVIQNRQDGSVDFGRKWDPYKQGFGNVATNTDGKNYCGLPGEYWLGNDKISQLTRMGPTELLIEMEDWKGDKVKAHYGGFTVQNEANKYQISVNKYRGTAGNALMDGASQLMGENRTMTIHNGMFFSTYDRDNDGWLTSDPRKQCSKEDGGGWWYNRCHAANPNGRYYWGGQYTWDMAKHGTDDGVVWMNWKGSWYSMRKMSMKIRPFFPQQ
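Measure: % inhibition scaled between sample-field median and high-control FP; Test system: human fibrin DD(E); Quantity: 2 µM final DD(E) protein; Doses: one dose, 8.3 µM nominal; Schedule: compound with protein 10 min, then 3 h after probe, room temperature; Detection: fluorescence polarization; Medium: Tris buffer with calcium and detergent, pH 7.8.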
DDE Tn6 FP inh: inhibitors of Tn6 peptide binding to human fibrin DD(E); inhibition, % at 8.3 µM; P02675; Fibrin DD(E) TRITC-Tn6 fluorescence polarization displacement; hit rate 0.21% among 370,000;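 active = inhibition above a per-campaign cutoff: mean of compounds within control limits plus 3 SD, cut at about 15% in these data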;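 also: 0% = median of all compound wells on the plate and 100% = blocking peptide control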
PLCg1 ctr: inhibits human PLC-gamma1 in PLC-beta3 counter-screen. hit rate 3.1% among 3,300. AID 743258. inhibition, % at 12.3 µM. shares compounds with PLCg1 inh. purified PLC-gamma1, fluorogenic substrate, fluorescence; in the data active = inhibition above about 9.5%
PLCbeta3 conf: confirmation of human PLC-beta3 inhibitors; purified PLC-beta3, fluorogenic substrate fluorescence; inhibition, % at 12.3 µM; hit rate 1% among 3,300; shares compounds with PLCg1 inh
Starred values were filed as active, the others as inactive; / = no result given. Hits are enriched below; roughly 1.4% of the tested compounds scored in any of these assays. Rule as the data show it, unless noted: active = inhibition above about 11%; inactive = the rest.

SMILES	PLCg1 inh	FID counter	PLC-beta3 inh	DDE Tn7 FP inh	DDE Tn6 FP inh	PLCg1 ctr	PLCbeta3 conf
COc1ccc(C2C(C#N)=C(N)Nc3onc(C(C)(C)C)c32)c(OC)c1 (configuration not stated)	6	-17	11*	-11	0	-3	-1
NS(=O)(=O)c1ccc(NC(=S)NCCc2ccccc2)cc1	2	-1	0	-4	-1	/	/
CCOC(=O)NC(Nc1nnc(SCC)s1)(C(F)(F)F)C(F)(F)F	11*	-1	6	1	3	-7	-5
CCOc1cc(/C=N/Nc2nnc(C)n2N)ccc1OC(C)=O	8	-4	0	3	6	/	/
Cc1ccc(NCC(=O)Nc2cccc(S(=O)(=O)N(C)C)c2)c(Cl)c1	5	-12	1	2	-2	/	/
O=S(=O)([N-]c1nc2ccccc2nc1-[n+]1ccccc1)c1ccc(F)cc1	11*	-2	-2	-6	5	-7	-7
CCOc1ccc(NC(=O)c2cccc(NC3=NC4CS(=O)(=O)CC4S3)c2)cc1 (configuration not stated)	9.9*	-13	4	-11	7	6	2
COc1ccc(S(=O)(=O)N(C)C)cc1NC(=O)[C@H](Cc1ccccc1)N1C(=O)c2ccccc2C1=O	9.8*	-7	5	-5	-2	1	4
c1cc2c3c(cccc3c1)C(N1CCCCCC1)=N2	-382	13	-435	4	-2	/	/
Cn1cc([N+](=O)[O-])c(C(=O)NNC(=O)c2ccc([N+](=O)[O-])cc2)n1	5	4	10	2	-2	/	/
Cc1cc2ncn(S(=O)(=O)N3CCOCC3)c2cc1C	6	-8	14*	-2	5	-2	-2
O=C(O)CNC(=O)C1(NC(=O)OCc2ccccc2)CCCC1	8	/	17*	-1	2	-3	0
CC1CN(c2ccc([N+](=O)[O-])c(NCCOc3ccccc3)c2)CCN1 (configuration not stated)	8	27	11*	-2	-4	0	1
CCOC(=O)C1=C(C)OC2(O)c3ccccc3C(=O)C12O (configuration not stated)	10*	-3	2	-1	-7	-2	-4
Cc1ccc(NC(=S)NCc2ccccc2)cc1S(=O)(=O)N1CCCCC1	14*	-9	9	-2	-9	5	8
CC[C@H]1CN2CCc3cc(OC)c(OC)cc3C2C[C@@H]1C[C@H]1NCCc2cc(OC)c(OC)cc21 (some centres not stated)	-2	/	-2	4	-3	/	/
CCN(CC)C(=O)C1=C(C)N(Cc2ccc(C(C)(C)C)cc2)C(=O)C(CC(=O)NC2CCCC2)C1 (configuration not stated)	11*	/	5	6	8	-5	2
CCOc1ccc(NC(=O)C2CCN(c3nnnn3-c3ccccc3)CC2)cc1	10*	-32	5	0	1	-7	-3
Cc1csc2nc(O)c(C(=O)NCCCN3CCCC3=O)c(=O)n12	9.7*	/	4	-5	2	-7	-4
Cc1cccc(OCCC(=O)Nc2ccc(F)c(F)c2)c1	9.7*	2	0	-1	-2	-1	2
CCCC(O)(c1ccc(Cl)cc1)C(CN1CCOCC1)c1ccc(Cl)cc1 (configuration not stated)	2	-16	-1	-5	3	/	/
CC(=O)NC(Cc1cc(C)ccc1C)C(=O)N1CCN(C(=O)c2ccc(Br)cc2)CC1 (configuration not stated)	1	-13	2	5	3	/	/
O=S1(=O)CC2c3ccccc3CN2CN1CCc1ccccc1 (configuration not stated)	-9	/	-9	4	5	/	/
O=C(NC(=S)Nc1ccccc1[N+](=O)[O-])c1ccco1	1	7	-1	10	2	/	/
Cc1ccc(-c2nc3ccsc3c(=O)[nH]2)cc1	10*	-2	6	-12	-2	-3	0
SMILES	PLCg1 inh	FID counter	PLC-beta3 inh	DDE Tn7 FP inh	DDE Tn6 FP inh	PLCg1 ctr	PLCbeta3 conf
O=c1c2cc(Br)ccc2nc2n1CCCCC2	/	-5	/	/	/	/	/
C=CCOc1ccc(/C(O)=C2/C(=O)C(=O)N(CCCN3CCOCC3)C2c2ccccc2)cc1 (configuration not stated)	11*	-9	1	-3	0	-4	-2
CN1CC[C@]2(CCN3CCc4c(oc5ccccc45)[C@@H]3C2)N(C)C1=O	-34	/	25*	-1	-2	-15	-14
C[N+]1(C)CCC(OC(=O)C(O)(c2ccccc2)C2CCCC2)C1 (configuration not stated)	10*	/	5	7	-11	-3	2
O=C1/C(=C\c2cccs2)SC(=S)N1C1CCS(=O)(=O)C1 (configuration not stated)	9.8*	11	0	-11	-8	-1	0
CC(C)C(NS(=O)(=O)c1cccc2nsnc12)C(=O)NC1CCCCC1 (configuration not stated)	0	-5	-4	5	5	/	/
CCCC(=O)Nc1c(-c2ccccc2Cl)c(=O)c2ccccc2n1C	13*	-5	-1	-2	-2	-2	0
CC(C)(C)OC(=O)CNC(=O)c1nc[nH]c1C(=O)NCc1ccc(CNC(=O)OC(C)(C)C)cc1	1	-52	-2	1	-7	/	/
Cc1c(N2C(=O)c3cccc4cccc(c34)C2=O)c(=O)n(-c2ccccc2)n1C	9.8*	-7	12*	2	-5	14*	5
Cc1ccc(NC(=O)COC(=O)c2cc(-c3cccs3)nn2-c2ccccc2)cc1[N+](=O)[O-]	11*	-13	4	-7	-1	-4	-6
O/N=C(/c1ccccc1)c1cc2cc(Br)cc(Br)c2o1	12*	-1	1	-3	-5	-4	-8
COc1cccc(-c2noc(-c3cccnc3)n2)c1	1	-7	0	0	5	/	/
COC(=O)C1=C(C)N(Cc2ccccc2C(F)(F)F)C(=NCc2ccc3c(c2)OCO3)NC1c1cccc(Cl)c1 (configuration not stated)	12*	/	3	-3	-7	-2	-4
Cc1ccc(/C(N)=N/OC(=O)c2ccc(Cl)cc2Cl)cc1	6	3	13*	6	0	-1	-1
CCOc1ccc(NS(=O)(=O)c2ccc(NC(=S)NC(=O)C(C)C)cc2)cc1	2	-9	2	-2	-7	/	/
FC(F)(F)c1ccccc1N/N=C/c1cccnc1	10*	-16	-3	-5	5	1	-2
Cc1cc(C)n(-c2nc3ccccc3n3nnnc23)n1	2	8	0	7	6	/	/
O=S(=O)(c1ccccc1)c1cnn(-c2ccccc2)c1-c1ccc(F)cc1	-2	-20	15*	11	2	-6	13*
COc1cccc(NC(=O)Nc2ccncc2)c1	5	7	11*	8	4	-9	-3
COc1ccc(CC(=O)NCc2n[nH]c(=S)n2-c2ccc(F)cc2)cc1	3	-9	2	4	-4	/	/
